In ChEMBL document CHEMBL1157559, “Synthesis and biological evaluation of novel pyrazolyl-2,4-thiazolidinediones as anti-inflammatory and neuroprotective agents” (Bioorg Med Chem, 2010):
The source made the active and inactive calls. No cut-off for these calls is given here.

Legend:
[1] = biological target: T1, Prostaglandin G/H synthase 1 (Ovis aries) (UniProt P05979); test: Inhibition of ovine COX1 at 10 uM
T1 sequence (whole entry): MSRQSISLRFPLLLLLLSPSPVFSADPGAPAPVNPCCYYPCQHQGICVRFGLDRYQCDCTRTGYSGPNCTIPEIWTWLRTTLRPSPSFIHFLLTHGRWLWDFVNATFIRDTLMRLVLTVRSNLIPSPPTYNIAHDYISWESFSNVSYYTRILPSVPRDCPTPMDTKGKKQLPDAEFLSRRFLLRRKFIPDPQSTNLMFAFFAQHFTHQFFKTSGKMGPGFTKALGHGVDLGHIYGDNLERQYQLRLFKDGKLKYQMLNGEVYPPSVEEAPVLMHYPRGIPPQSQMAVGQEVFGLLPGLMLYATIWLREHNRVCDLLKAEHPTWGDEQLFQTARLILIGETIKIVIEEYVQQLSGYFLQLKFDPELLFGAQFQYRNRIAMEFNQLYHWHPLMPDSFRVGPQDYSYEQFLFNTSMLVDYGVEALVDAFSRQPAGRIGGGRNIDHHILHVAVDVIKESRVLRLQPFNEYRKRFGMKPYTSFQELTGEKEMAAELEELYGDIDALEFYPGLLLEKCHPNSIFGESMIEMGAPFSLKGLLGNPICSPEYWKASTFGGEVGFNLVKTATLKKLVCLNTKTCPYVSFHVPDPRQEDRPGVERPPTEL
Summary of the method: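 Kit assay with ovine COX-1, run per manufacturer's protocol. Read-out was percent inhibition of prostaglandin production, with compound at 10 µM and three experiments.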

THP-1 = test: Inhibition of MCP1 release in human THP1 cells after 24 hrs by ELISA; assay type: functional, cell-based
Summary of the method: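 THP-1 cells pretreated 15 min with compound, then stimulated with LPS 0.5 µg/mL plus IFN-γ 150 U/mL. After 24 h, MCP-1 (ng/mL) measured in cell-free medium by ELISA.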

Rattus norvegicus [2] = test: Gastrointestinal toxicity in Wistar albino rat assessed as ulceration at 100 mg/kg/day, po administered twice daily for 3 days; assay type: organism-based; parameters: route oral; conditions: in vivo, 72 h
Summary of the method: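 Male rats 180–200 g, groups of five, fasted 12 h with water available. Compounds given orally as two equal doses at 0 and 12 h, 100 mg/kg per day, for three successive days; vehicle control 1% gum acacia. Rats killed 6 h after last dose. Stomach opened along greater curvature, washed with cold saline and inspected under 3× lens for hyperemia, hemorrhage, erosions or ulcers.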

SH-SY5Y [3] = test: Neuroprotective activity in human SH-SY5Y cells assessed as inhibition of LPS, IFN-gamma-stimulated THP1 cellular supernatant-induced cytotoxicity after 72 hrs by LDH assay; assay type: functional, cell-based
Summary of the method: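 SH-SY5Y cells plated 24 h, then medium replaced with supernatant from THP-1 cells stimulated with LPS + IFN-γ for 48 h. Compound added directly to the SH-SY5Y cells at the time of transfer. Cell death measured by LDH release after 72 h; 4–6 independent experiments.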

Rattus norvegicus [4] = test: Antiinflammatory activity in Wistar albino rat sub-acute inflammatory model assessed as inhibition of formalin-induced paw edema at 20 mg/kg, po administered daily for 7 days by plethysmometer relative to control; assay type: functional; conditions: 168 h
Summary of the method: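 Rats dosed orally at 20 mg/kg daily for 7 consecutive days. 0.1 mL 2% formalin given subplantar in left hind paw under light ether 1 h after the first oral dose, with a second injection on day 3. Paw edema weight (g) measured on day 8. % inhibition = (control − treated)/control ×100. Groups of five.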

HL-60 = test: Inhibition of phagocyte respiratory burst in human HL60 cells after 6 to 7 days by luminol-induced chemiluminescence; assay type: functional, cell-based
Summary of the method: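 HL-60 cells differentiated 6–7 days in DMEM-F12 with 10% FBS and 1.3% DMSO, washed into serum-free, phenol red-free medium, then held 30 min at 37 °C before compound or DMSO was added. Luminol injected, 7.5 min baseline recorded, then FMLP injected (final 1 µM; luminol 5 mM; DMSO 0.5%). Chemiluminescence recorded 30 min at 37 °C; read-out was area under the curve.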

[5] = biological target: T2, Prostaglandin G/H synthase 2 (Homo sapiens) (UniProt P35354); conditions: at 10 µM
T2 sequence (whole entry): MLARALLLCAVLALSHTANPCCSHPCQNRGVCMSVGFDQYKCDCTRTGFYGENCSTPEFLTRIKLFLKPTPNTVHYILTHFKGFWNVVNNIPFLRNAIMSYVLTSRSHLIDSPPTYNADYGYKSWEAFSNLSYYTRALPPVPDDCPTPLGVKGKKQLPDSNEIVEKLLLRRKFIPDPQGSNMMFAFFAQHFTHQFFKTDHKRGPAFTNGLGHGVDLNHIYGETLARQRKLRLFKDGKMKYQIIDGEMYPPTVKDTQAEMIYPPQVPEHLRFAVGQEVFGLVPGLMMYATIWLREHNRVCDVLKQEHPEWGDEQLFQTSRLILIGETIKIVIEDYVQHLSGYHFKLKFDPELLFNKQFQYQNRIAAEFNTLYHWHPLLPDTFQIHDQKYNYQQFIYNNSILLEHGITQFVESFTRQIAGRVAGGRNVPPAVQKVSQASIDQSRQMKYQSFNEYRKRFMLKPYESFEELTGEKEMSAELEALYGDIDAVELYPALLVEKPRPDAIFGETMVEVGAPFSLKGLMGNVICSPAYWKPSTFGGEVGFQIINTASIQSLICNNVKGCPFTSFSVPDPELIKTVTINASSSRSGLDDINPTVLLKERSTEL

SH-SY5Y [6] = test: Antineurotoxicity in human SH-SY5Y cells assessed as inhibition human THP1 cell supernatant-induced cytotoxicity compound pretreated 24 to 48 hrs to THP1 cells measured after 72 hrs of supernatant addition; assay type: functional, cell-based
Summary of the method: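 THP-1 cells in DMEM-F12 with 5% FBS, pretreated 15 min with compound or DMSO, then stimulated with LPS 0.5 µg/mL plus IFN-γ 150 U/mL for 24 or 48 h. Cell-free supernatant transferred to SH-SY5Y cells plated 24 h earlier. After 72 h, viability by LDH release and MTT. IC50 from curves of at least three independent experiments.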

Rattus norvegicus [7] = test: Antiinflammatory activity in Wistar albino rat acute inflammatory model assessed as inhibition of formalin-induced paw edema at 20 mg/kg, po administered 1 hr before formalin challenge measured after 2 hrs by plethysmometer relative to control; assay type: functional; parameters: scale not given: the % may be the effect or the level left
Summary of the method: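 Male Wistar rats, 180–200 g, groups of five. Test compound 20 mg/kg po; 1 h later 0.1 mL 2% formalin injected subplantar into left hind paw under light ether anesthesia. Paw volume by water plethysmometer at 0 and 1, 2, 3, 4 h after formalin. % inhibition = (Vt−V0)control minus (Vt−V0)treated, divided by (Vt−V0)control ×100. Mean ± SEM, ANOVA with Student–Newman–Keuls.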

Rattus norvegicus [8] = test: Antiinflammatory activity in Wistar albino rat sub-acute inflammatory model assessed as inhibition of turpentine oil-induced granuloma pouch exudate volume at 20 mg/kg, po 1 hr before turpentine oil challenge for 7 days assessed measured on day 8; assay type: functional
Summary of the method: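 Male rats 120–150 g, five per group. Subcutaneous dorsal pouch made under ether with 2 mL air, then 0.5 mL turpentine oil injected. Compound 20 mg/kg po 1 h before turpentine, then daily for seven days. On day 8 exudate drawn by syringe under anesthesia and volume measured. % inhibition = (Vcontrol − Vtreated)/Vcontrol ×100.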

With `O=C1NC(=O)/C(=C/c2cn(-c3ccc([N+](=O)[O-])cc3)nc2-c2ccc(Cl)cc2)S1` the inhibition [1] was 28.4%, the inhibition (THP-1) was “inactive” and the Activity (Rattus norvegicus [2]) was 0%. For the same compound, the inhibition (SH-SY5Y [3]) was “inactive”, the inhibition in vivo at 20 mg/kg (Rattus norvegicus [4]) was 51% and the IC50 (HL-60) was 1000 nM. The inhibition [5] was 19.4%, the IC50 (SH-SY5Y [6]) was 2000 nM and the Activity (Rattus norvegicus [7]) was 46%. For the same compound, the inhibition in vivo at 20 mg/kg (Rattus norvegicus [8]) was 51%.
